High-throughput results from PubChem.
b-catenin transl: modulators of beta-catenin nuclear translocation, primary screen, imaging, HeLa cells, immunofluorescence, high-content; nuclear translocation activity, % at 5 µM; 0.3% of 190,000 active;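 active = nuclear translocation activity above 50% at 5 µM, with a well cell count of 50 or more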;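 note: per-cell ratio of nuclear to cytoplasmic median beta-catenin stain intensity; plate controls were DMSO negative control for no effect and GSK-3 inhibitor IX positive control for full effect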
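Test system: human HeLa cell line; Doses: 5 µM primary, 0.02–20 µM confirmation; Incubation: 24 h compound exposure, 37°C; Detection: beta-catenin immunofluorescence imaging with DAPI; Read-out: beta-catenin nuclear/cytoplasmic ratio, % activation.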
BaF3 parental: parental Ba/F3 cell viability inhibition, counter-screen for JAK2V617F inhibitor project, murine pro-B, CellTiter-Glo luminescence. 1.1% of 220,000 active. CellTiter-Glo ATP luminescence. inhibition, % at 5.6 µM;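 active = inhibition above a per-campaign cutoff, the mean inhibition of all tested compounds plus 3 SD, cut at about 27% in these data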;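 note: 0% = DMSO wells and 100% = JAK Inhibitor I control wells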
Ba/F3 V617F tox: reduced viability of JAK2V617F-dependent Ba/F3 cells, primary screen, JAK2V617F inhibitor project, cell-based, Ba/F3 EpoR-JAK2V617F, luminescence | ATP luminescence | inhibition, % at 5.6 µM | 1.1% of 220,000 active | AID 1446, 2008;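 active = inhibition above the campaign mean plus 3 SD over all tested compounds, cut at about 24% in these data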;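 note: cytokine-independent growth of Ba/F3 cells driven by EpoR plus mutant JAK2; 0% = DMSO-treated cells and 100% = JAK inhibitor I control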
APP transl inh: inhibitors of APP translation via 5'UTR reporter, primary screen, APP 5'UTR luciferase, SH-SY5Y cells; SH-SY5Y APP 5'UTR-luciferase reporter, luminescence; inhibition, % at 2 µM; 0.82% of 190,000 active; AID 1285, 2008;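 active = inhibition above a set limit, derived from the sample mean plus 3 SD, cut at about 45% in these data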
IEC-6 cytotox: cytotoxicity in IEC-6 intestinal epithelial cells, primary screen, cytotoxicity control for KLF5 inhibitor project, cell-based, luminescence. AID 1825, 2009. IEC-6 cytotoxicity, luminescence viability. 0.78% of 290,000 active. inhibition, % at 5 µM; in the data active = inhibition above about 22%;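 note: 0% = plate median of test compound wells and 100% = cytotoxic reference compound wells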
MT stabilize HCS: microtubule stabilizers in HeLa cells, primary screen, imaging, high-content imaging. HeLa tubulin immunostaining HCS, 24 h; share of cells brighter than vehicle mean+2SD. % tubulin-high responders, % at 10 µM. 0.83% of 200,000 active;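 active = plate Z-score above 3 for both tubulin-high and condensed-nucleus cell shares, with cell loss under 80%, at 10 µM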;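 note: anti alpha tubulin signal scored within the nucleus-defined area of each cell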
Starred values were filed as active, the others as inactive; . = not tested or not shown. Only some compounds are listed: those with a hit (about 2.2% of all), similar ones and a draw of the others.

SMILES	b-catenin transl	BaF3 parental	Ba/F3 V617F tox	APP transl inh	IEC-6 cytotox	MT stabilize HCS
O=C(/C=C/c1ccco1)Nc1ccc(N2CCCC2)cc1	7	3	3	-121	-1	25*
O=C(/C=C/c1ccccc1)NNC(=O)c1cccs1	-2	41*	24*	-3	-3	2
C=CCN(C(=O)CCC(=O)Nc1cc(C)on1)C(C(=O)NC1CCCC1)c1ccc(OC)cc1OC (centres undefined)	.	.	.	.	2	.
CN1/C(=C\C(=O)COC(=O)c2ccccc2O)C(C)(C)c2ccccc21	0	2	-1	.	2	.
O=C(/C=C/c1ccco1)NC(=S)Nc1cccc([N+](=O)[O-])c1	2	2	-3	-13	6	15*
O=C(c1ccc2c(=O)n(Cc3ccccc3Cl)c(=S)[nH]c2c1)N1CCCC1	.	.	.	.	6	.
O=C(Nc1cc(=O)[nH]c(=O)[nH]1)c1cccc(Br)c1	2	37*	12	8	11	25*
N=c1c2c(ncn1Cc1ccco1)Oc1c(ccc3ccccc13)C2c1ccccc1 (centres undefined)	7	6	-1	17	1	12*
Cc1ccc(-n2c(-c3ccccc3)c[n+]3c2CCc2ccccc2-3)c(C)c1	0	81*	100*	-27	27*	3
CCn1c(CN2CCN(Cc3ccc(C)cc3)C(CCO)C2)nc2ccccc21 (centres undefined)	4	8	3	-2	-1	3
Cc1cc(O)c(C(C)C)cc1NC(=O)c1ccccc1Cl	0	4	0	45*	8	4
Fc1ccc(-n2cc(-c3ccccc3)[n+]3c2SCC3)cc1	-1	79*	49*	-4	-5	6
COC(=O)C1=C(Nc2ccc(C)cc2)C=C(C)C(C(=O)OC)C1c1ccc(OC)cc1 (centres undefined)	72*	4	3	13	6	31*
Clc1cccc(Oc2ncc(CN3CCOCC3)s2)c1	1	8	0	1	-2	2
COc1cccc(/C=N/NC(=O)c2cc3c(OC)cccc3[nH]2)c1OC	-2	6	1	2	-1	9
CSCC[C@H](NC(=O)[C@@H]1Cc2ccccc2CN1)C(=O)Nc1ccc2c(c1)OCCO2	.	.	.	.	-4	.
COc1ccc(NC(=O)C23CC4CC(C2)CC(n2cnc(Br)n2)(C4)C3)cc1Cl	.	1	0	47*	-1	2
O=S(=O)(Nc1ncnc2scc(-c3ccc(F)cc3)c12)c1cc(F)ccc1F	0	1	2	.	4	.
COc1ccc(CCN2CCCC(CN(C)Cc3cc(Cl)c(O)c(OC)c3)C2)cc1 (centres undefined)	.	.	.	.	1	.
CCN(C)c1ccc(/C=N\n2nnnc2N)cc1	.	10	6	-42	1	25*
Nc1c2c(nc3ccccc13)CCCC2	.	4	-1	-12	-3	3
Cc1nn(C)c(C(=O)NCc2ccc(Cl)cc2)c1Cl	1	34*	18	7	0	6
CCCNc1nc2ccccc2n2c(C)nnc12	.	.	.	.	18	.
CC1CCN(c2nc3ccc(C(=O)NCCCN4CCCCC4C)cc3s2)CC1 (centres undefined)	.	.	.	.	18	.
Cc1ccc(C(=O)c2cccc(N)c2)cc1C	0	7	-1	49*	2	2
SMILES	b-catenin transl	BaF3 parental	Ba/F3 V617F tox	APP transl inh	IEC-6 cytotox	MT stabilize HCS
COc1ccc(C(C(=O)NC2CCCCC2)N(C(=O)CCl)c2ccc(C)cc2)cc1 (centres undefined)	1	5	1	6	2	5
Cc1cc(NC(=O)c2cccs2)n(-c2nc3ccccc3[nH]2)n1	0	7	-1	10	-9	3
CCn1c(CC(=O)Nc2ccccc2Cl)nnc1SCC(=O)NC1CCCC1	.	.	.	.	8	.
CCOC(=O)C1CCN(C(=O)c2ccc(Cl)c(S(=O)(=O)N3CCOCC3)c2)CC1	-8	92*	-5	0	1	2
CC1(C(=O)OCC(=O)Nc2nc(-c3ccc(F)c(F)c3)cs2)CC1(Cl)Cl (centres undefined)	.	.	.	.	2	.
CCN(CC)CCN1C(=O)c2cccc3cc(N)cc(c23)C1=O	1	70*	82*	.	13	.
COC(=O)c1ccc(CNC(=O)c2ccc(COc3ccccc3)cc2)cc1	.	4	2	-9	6	2
CC(=O)c1nnn(-c2c(F)cccc2F)c1C	-3	-3	-1	.	0	.
CN1/C(=C\C(=O)C[n+]2ccc3ccccc3c2)C(C)(C)c2ccccc21	1	42*	41*	-20	2	2
Cc1ccoc1C(=O)Nc1ccc(CC(=O)O)cc1	-1	7	2	79*	3	2
NC(=O)c1ccc2c(=O)n3c(-c4cc(Cl)c(N)c(Cl)c4)csc3nc2c1	66*	.	.	.	.	.
COc1ccc2c(CC(=O)Nc3ncc(C)s3)coc2c1	-3	6	2	-89	-5	3
Cc1[nH][nH]c(=O)c1C(c1c(C)[nH][nH]c1=O)c1cn(Cc2ccc(Cl)c(Cl)c2)c2ccccc12	99*	8	0	81*	8	6
C=CCOc1ccc(C2C(C#N)=C(N)N(Nc3ccccc3)C3=C2C(=O)CC(C)(C)C3)cc1OC (centres undefined)	2	0	2	-5	-4	32*
CC(C(N)=O)N1C(=O)NC2(CCCc3ccccc32)C1=O (centres undefined)	.	.	.	.	-2	.
CCc1n(CC(O)COC2CCCCC2)c2ccccc2[n+]1C (centres undefined)	-2	57*	24*	-4	-2	2
CC[n+]1c(/C=C2/C=C(C)CC(C)C2)sc2ccccc21 (centres undefined)	-1	55*	60*	9	1	3
O=C(Nc1nc(-c2cccs2)cs1)c1ccc(S(=O)(=O)N2CCCCC2)cc1	2	6	1	14	-6	2
COc1ccc(S(=O)(=O)N2CC(C(=O)O)Oc3ccccc32)cc1 (centres undefined)	.	.	.	.	-10	.
CC(C)OCCCNC(=O)c1ccc2c(c1)NC(=O)c1ccccc1S2	.	.	.	.	-1	.
CCCCCc1ccc(OCCCC[n+]2ccc(C)cc2)c(CCCCC)c1	0	103*	102*	-15	19	.
COC(=O)CCC(=O)N1CCC(CCC(=O)NCc2ccc(F)cc2)CC1	.	.	.	.	5	.
